Data published in ChEMBL document CHEMBL4699663, “Design, synthesis, and biological activity of novel semicarbazones as potent Ryanodine receptor1 inhibitors of Alzheimer's disease” (Bioorg Med Chem, 2021).
Values after ≈ are worked out from the molar mass of the structure shown. Active and inactive are the calls of the source. The calls are words filed in the database; no cut-off is given here.

Columns and labels:
Homo sapiens [1] = species: Homo sapiens; experiment: Inhibition of RYR-1 R614C mutant (unknown origin) expressed in cells assessed as inhibition of store overload-induced Ca2+ release at 3 uM after 3 mins by fura-2AM dye based microscopic analysis relative to control; type: cell-based
Homo sapiens [2] = species: Homo sapiens; experiment: Inhibition of RYR-1 R614C mutant (unknown origin) expressed in cells assessed as inhibition of store overload-induced Ca2+ release at 10 uM after 3 mins by fura-2AM dye based microscopic analysis relative to control; type: cell-based
Homo sapiens [3] = species: Homo sapiens; experiment: Inhibition of RYR-1 R614C mutant (unknown origin) expressed in cells assessed as inhibition of store overload-induced Ca2+ release after 3 mins by microscopic analysis; type: cell-based; conditions: dose microM 0.1-10, time 3.0 min
Homo sapiens [4] = species: Homo sapiens; experiment: Inhibition of RYR-1 R614C mutant (unknown origin) expressed in cells assessed as inhibition of store overload-induced Ca2+ release at 0.1 uM after 3 mins by fura-2AM dye based microscopic analysis relative to control; type: cell-based
[5] = Kinetic aqueous solubility of the compound in PBS at pH 7.4 by turbidimetric analysis; type: physicochemical; conditions: read-out: Kinetic_solubility
Summary of the method: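 Turbidimetric kinetic solubility: DMSO stocks were diluted 100-fold into PBS pH 7.4, giving eight final concentrations (1.6–200 mM as printed). After 2 h incubation, absorbance was read at 540 nm. Wells above blank mean + 3 SD counted as turbid, and the highest clear concentration was taken as the solubility.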

[6] = molecular target: Acetylcholinesterase (Electrophorus electricus) (UniProt O42275); experiment: Inhibition of electric eel AChE at 5 uM using acetylthiocholine iodide as substrate preincubated with enzyme for 30 mins followed by substrate addition and measured for 10 mins by Ellman's method relative to control; conditions: time 40.0 min
Sequence of Acetylcholinesterase (Electrophorus electricus) (O42275 24-633 limits assumed): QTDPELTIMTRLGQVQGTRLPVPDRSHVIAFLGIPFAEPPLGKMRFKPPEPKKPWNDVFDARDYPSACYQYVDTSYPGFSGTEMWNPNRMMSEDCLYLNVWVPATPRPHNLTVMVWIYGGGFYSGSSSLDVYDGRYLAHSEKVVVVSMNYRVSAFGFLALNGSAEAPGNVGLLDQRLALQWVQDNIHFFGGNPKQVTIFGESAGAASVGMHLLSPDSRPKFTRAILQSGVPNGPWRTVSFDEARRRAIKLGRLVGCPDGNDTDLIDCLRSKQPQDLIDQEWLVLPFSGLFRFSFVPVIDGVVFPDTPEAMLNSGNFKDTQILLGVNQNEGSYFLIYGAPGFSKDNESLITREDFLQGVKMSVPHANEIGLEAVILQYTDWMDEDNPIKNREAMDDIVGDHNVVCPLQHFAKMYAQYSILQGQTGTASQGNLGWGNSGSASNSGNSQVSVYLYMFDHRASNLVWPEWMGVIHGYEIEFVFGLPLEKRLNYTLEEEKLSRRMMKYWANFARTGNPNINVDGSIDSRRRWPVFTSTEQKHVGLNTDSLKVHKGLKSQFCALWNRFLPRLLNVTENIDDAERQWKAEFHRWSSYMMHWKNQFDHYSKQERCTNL
Summary of the method: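 Electrophorus electricus AChE at 0.25 U/mL, with 60 µM DTNB in 0.05 M phosphate buffer pH 8, was incubated 30 min with the DMSO-dissolved inhibitor. The reaction was then started with 1.5 mM acetylthiocholine iodide and read at 412 nm for 10 min. Percent inhibition was taken from reaction rates versus control, from three experiments run in triplicate.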

Homo sapiens [7] = species: Homo sapiens; experiment: Inhibition of RYR-1 R614C mutant (unknown origin) expressed in cells assessed as inhibition of store overload-induced Ca2+ release at 0.1 uM after 3 mins by fura-2AM dye based microscopic analysis; type: cell-based
Homo sapiens [8] = species: Homo sapiens; experiment: Inhibition of RYR-1 R614C mutant (unknown origin) expressed in cells assessed as inhibition of store overload-induced Ca2+ release at 3 uM after 3 mins by fura-2AM dye based microscopic analysis; type: cell-based
Homo sapiens [9] = species: Homo sapiens; experiment: Inhibition of RYR-1 R614C mutant (unknown origin) expressed in cells assessed as inhibition of store overload-induced Ca2+ release at 10 uM after 3 mins by fura-2AM dye based microscopic analysis; type: cell-based
[10] = Toxicity in SPF grade FAD mouse assessed as effect on body weight at 3.2 mg/kg, ip administered for 30 consecutive days; type: organism-based; conditions: in vivo, 720 h, time 30 day
Summary of the method: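 Mixed-sex FAD mice, 5 months old, were given 3.2 mg/kg/day intraperitoneally in DMSO (1.12 mg/ml) for 30 consecutive days; controls received the same volume of DMSO. Body weight was measured daily during dosing and reported as mean ± SD (n = 7).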

Mus musculus [11] = experiment: Cognitive enhancing effect in SPF grade FAD mouse assessed as reduction in mean escape latency time at 3.2 mg/kg, ip measured on day 2 by Morris water maze test (reference value: 36.72 sec); type: functional; conditions: time 2 day
Summary of the method: (§1)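 Mixed-sex FAD mice, 5 months old at dosing, given 3.2 mg/kg intraperitoneally in DMSO (1.12 mg/ml) daily for 30 days; controls got the same volume of DMSO. Morris water maze training started after dosing. Mice entered the water facing the wall from four entry points in turn, and time to find and climb the platform was recorded. Data are mean ± SD, analysed by ANOVA.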

Mus musculus [12] = experiment: Cognitive enhancing effect in SPF grade FAD mouse assessed as reduction in mean escape latency time at 3.2 mg/kg, ip measured on day 3 by Morris water maze test (reference value: 35.59 sec); type: functional; conditions: time 3 day; summary of the method: as §1
Mus musculus [13] = experiment: Cognitive enhancing effect in SPF grade FAD mouse assessed as reduction in mean escape latency time at 3.2 mg/kg, ip measured on day 4 by Morris water maze test (reference value: 31.99 sec); type: functional; conditions: time 4 day; summary of the method: as §1
Mus musculus [14] = experiment: Improvement in learning and spatial memory in SPF grade FAD mouse assessed as swimming time on target zone at 3.2 mg/kg, ip measured 24 hrs post trial training by probe test (reference value: 23.1 +/- 1.1 %); type: functional

For `O=C(NCc1ccccc1)N/N=C/c1ccc(-c2ccc([N+](=O)[O-])cc2)o1`, the inhibition (Homo sapiens [1]) was 23.1%, the inhibition (Homo sapiens [2]) was 48.6% and the inhibition (Homo sapiens [3]) was “Dose-dependent effect”.
For `O=C(N/N=C/c1ccc(-c2ccc([N+](=O)[O-])cc2)o1)Nc1cccc(Br)c1`, the inhibition (Homo sapiens [4]) was 26.7%, the inhibition (Homo sapiens [1]) was 67.1% and the inhibition (Homo sapiens [2]) was 67.1%. For the same compound, the inhibition (Homo sapiens [3]) was “Dose-dependent effect”.
For `COc1ccccc1NC(=O)N/N=C/c1ccc(-c2ccc([N+](=O)[O-])cc2)o1`, the inhibition (Homo sapiens [2]) was 30.6% and the inhibition (Homo sapiens [3]) was “Dose-dependent effect”.
For `CN(/N=C/c1ccc(-c2ccc([N+](=O)[O-])cc2)o1)C(=O)n1ccnc1`, the inhibition (Homo sapiens [4]) was 23%, the inhibition (Homo sapiens [1]) was 53.5% and the inhibition (Homo sapiens [2]) was 74.9%. The inhibition (Homo sapiens [3]) was “Dose-dependent effect”.
Work on `O=C1CN(/N=C/c2ccc(-c3ccc([N+](=O)[O-])cc3)o2)C(O)=N1` [DANTROLENE] yielded a solubility kinetic [5] of 560 µM (≈ 176 µg/mL).
With `O=C(NCc1ccc(Cl)c(Cl)c1)N/N=C/c1ccc(-c2ccc([N+](=O)[O-])cc2)o1` the inhibition (Homo sapiens [1]) was 25.3%, the inhibition (Homo sapiens [2]) was 37.2% and the inhibition (Homo sapiens [3]) was “Dose-dependent effect”.
In the case of `O=C(NCc1ccccc1F)N/N=C/c1ccc(-c2ccc([N+](=O)[O-])cc2)o1`, the inhibition (Homo sapiens [1]) is reported as 26.1%, the inhibition (Homo sapiens [2]) is reported as 44.6% and the inhibition (Homo sapiens [3]) is reported as “Dose-dependent effect”.
With `O=C(NCc1ccc(F)cc1)N/N=C/c1ccc(-c2ccc([N+](=O)[O-])cc2)o1` the inhibition (Homo sapiens [4]) was 23.6%, the inhibition (Homo sapiens [1]) was 35.1% and the inhibition (Homo sapiens [2]) was 76.1%. For the same compound, the inhibition (Homo sapiens [3]) was “Dose-dependent effect”.
For `O=C(NCc1ccc(Cl)cc1Cl)N/N=C/c1ccc(-c2ccc([N+](=O)[O-])cc2)o1`, the inhibition (Homo sapiens [2]) was 16.2%, the inhibition [6] was 8.9% and the inhibition (Homo sapiens [3]) was “Dose-dependent effect”.
Work on `O=C(N/N=C/c1ccc(-c2ccc([N+](=O)[O-])cc2)o1)Nc1ccc(Br)cc1` yielded an inhibition (Homo sapiens [4]) of 13.2%, an inhibition (Homo sapiens [1]) of 31.3% and an inhibition (Homo sapiens [2]) of 52.9%. For the same compound, the inhibition (Homo sapiens [3]) was “Dose-dependent effect”.
In the case of `Cc1ccccc1NC(=O)N/N=C/c1ccc(-c2ccc([N+](=O)[O-])cc2)o1`, the inhibition (Homo sapiens [7]) is reported as “inactive”, the inhibition (Homo sapiens [8]) is reported as “inactive” and the inhibition (Homo sapiens [9]) is reported as “inactive”. It also gave an inhibition [6] of 18.2%.
Compound `CN(/N=C/c1ccc(-c2ccc([N+](=O)[O-])cc2)o1)C(=O)c1cncn1C` has an inhibition (Homo sapiens [4]) of 24.5%, an inhibition (Homo sapiens [1]) of 70.5% and an inhibition (Homo sapiens [2]) of 82.5%. The solubility kinetic [5] was 480 µM (≈ 170 µg/mL), the inhibition [6] was 14.3% and the inhibition (Homo sapiens [3]) was “Dose-dependent effect”.
Compound `O=C(N/N=C/c1ccc(-c2ccc([N+](=O)[O-])cc2)o1)Nc1ccccc1` has an inhibition (Homo sapiens [4]) of 15.9%, an inhibition (Homo sapiens [1]) of 35.8% and an inhibition (Homo sapiens [2]) of 93.9%. The solubility kinetic [5] was 60 µM (≈ 21 µg/mL), the inhibition [6] was 19.3% and the inhibition (Homo sapiens [3]) was “Dose-dependent effect”.
For `O=C(N/N=C/c1ccc(-c2ccc([N+](=O)[O-])cc2)o1)Nc1ccc([N+](=O)[O-])cc1`, the inhibition (Homo sapiens [1]) was 14.1%, the inhibition (Homo sapiens [2]) was 32% and the inhibition (Homo sapiens [3]) was “Dose-dependent effect”.
In the case of `O=C(NCc1ccc(Cl)cc1)N/N=C/c1ccc(-c2ccc([N+](=O)[O-])cc2)o1`, the inhibition (Homo sapiens [4]) is reported as 27.1%, the inhibition (Homo sapiens [1]) is reported as 48.6% and the inhibition (Homo sapiens [2]) is reported as 70.4%. For the same compound, the inhibition (Homo sapiens [3]) was “Dose-dependent effect”.
Compound `O=C(N/N=C/c1ccc(-c2ccc([N+](=O)[O-])cc2)o1)n1ccnc1` has an inhibition (Homo sapiens [4]) of 26.1%, an inhibition (Homo sapiens [1]) of 48.4% and an inhibition (Homo sapiens [2]) of 68.2%. For the same compound, the inhibition (Homo sapiens [3]) was “Dose-dependent effect”.
In the case of `O=C1CN(/N=C/c2ccc(-c3ccc([N+](=O)[O-])cc3)o2)C(=O)N1`, the inhibition (Homo sapiens [4]) is reported as 30.8%, the inhibition (Homo sapiens [1]) is reported as 73.1% and the inhibition (Homo sapiens [2]) is reported as 94.2%. For the same compound, the inhibition [6] was 0.1% and the inhibition (Homo sapiens [3]) was “Dose-dependent effect”.
For `Cc1ccc(NC(=O)N/N=C/c2ccc(-c3ccc([N+](=O)[O-])cc3)o2)cc1`, the inhibition (Homo sapiens [1]) was 10.8%, the inhibition (Homo sapiens [2]) was 29.5% and the inhibition (Homo sapiens [3]) was “Dose-dependent effect”.
Work on `Cc1cccc(NC(=O)N/N=C/c2ccc(-c3ccc([N+](=O)[O-])cc3)o2)c1` yielded an inhibition (Homo sapiens [4]) of 10.7%, an inhibition (Homo sapiens [1]) of 15.2% and an inhibition (Homo sapiens [2]) of 34.6%. For the same compound, the inhibition (Homo sapiens [3]) was “Dose-dependent effect”.
Compound `O=C(N/N=C/c1ccc(-c2ccc([N+](=O)[O-])cc2)o1)Nc1ccccc1Br` has an inhibition (Homo sapiens [4]) of 20.1%, an inhibition (Homo sapiens [1]) of 38.5% and an inhibition (Homo sapiens [2]) of 67.1%. The inhibition (Homo sapiens [3]) was “Dose-dependent effect”.
In the case of `O=C(N/N=C/c1ccc(-c2ccc([N+](=O)[O-])cc2)o1)Nc1ccccc1OC(F)(F)F`, the inhibition (Homo sapiens [1]) is reported as 20.4%, the inhibition (Homo sapiens [2]) is reported as 57.1% and the inhibition (Homo sapiens [3]) is reported as “Dose-dependent effect”.
With `O=C(NCc1cccc(Cl)c1Cl)N/N=C/c1ccc(-c2ccc([N+](=O)[O-])cc2)o1` the inhibition (Homo sapiens [2]) was 30.6% and the inhibition (Homo sapiens [3]) was “Dose-dependent effect”.
In the case of `O=C(N/N=C/c1ccc(-c2ccc([N+](=O)[O-])cc2)o1)Nc1ccccc1Cl`, the inhibition (Homo sapiens [1]) is reported as 25.1%, the inhibition (Homo sapiens [2]) is reported as 50.1% and the inhibition (Homo sapiens [3]) is reported as “Dose-dependent effect”.
In the case of `O=C(NCc1ccc(C(F)(F)F)cc1)N/N=C/c1ccc(-c2ccc([N+](=O)[O-])cc2)o1`, the inhibition (Homo sapiens [4]) is reported as 19.7%, the inhibition (Homo sapiens [1]) is reported as 27.9% and the inhibition (Homo sapiens [2]) is reported as 53.1%. The inhibition (Homo sapiens [3]) was “Dose-dependent effect”.
Compound `O=C(N/N=C/c1ccc(-c2ccc([N+](=O)[O-])cc2)o1)Nc1ccccc1C(F)(F)F` has an inhibition (Homo sapiens [4]) of 12.6%, an inhibition (Homo sapiens [1]) of 30.1% and an inhibition (Homo sapiens [2]) of 55.5%. For the same compound, the inhibition (Homo sapiens [3]) was “Dose-dependent effect”.
With `Cc1ccc(CNC(=O)N/N=C/c2ccc(-c3ccc([N+](=O)[O-])cc3)o2)cc1` the inhibition (Homo sapiens [2]) was 35.4% and the inhibition (Homo sapiens [3]) was “Dose-dependent effect”.
For `O=C(NCc1cccc(F)c1)N/N=C/c1ccc(-c2ccc([N+](=O)[O-])cc2)o1`, the inhibition (Homo sapiens [1]) was 25.8%, the inhibition (Homo sapiens [2]) was 72.1% and the inhibition [6] was 33.6%. The inhibition (Homo sapiens [3]) was “Dose-dependent effect”.
With `O=C(N/N=C/c1ccc(-c2ccc([N+](=O)[O-])cc2)o1)c1cnc[nH]1` the inhibition (Homo sapiens [4]) was 31.5%, the inhibition (Homo sapiens [1]) was 77.2% and the inhibition (Homo sapiens [2]) was 93.7%. For the same compound, the solubility kinetic [5] was 580 µM (≈ 189 µg/mL), the inhibition [6] was 24.8% and the inhibition (Homo sapiens [3]) was “Dose-dependent effect”. The Activity [10] was “Non-Toxic”, the Time (Mus musculus [11]) was 29.89 s and the Time (Mus musculus [12]) was 25.12 s. It also gave a Time (Mus musculus [13]) of 16.23 s and an Activity (Mus musculus [14]) of 35.7%.
